Measured values as given in ChEMBL document CHEMBL1138253, “Cytotoxic and apoptotic activities of novel amino analogues of boswellic acids” (2007).
Active and inactive are the calls of the source. The rule behind the calls is not given here.

Columns and labels:
HL-60 = assay: Induction of apoptosis in human HL60 cells assessed as nucleosomal DNA fragmentation at 1 uM after 6 hrs; type: functional, cell-based
Summary of the method: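 HL-60 cells (2 × 10^6/3 ml) exposed to 1 µM compound for 6 h, with camptothecin as positive control and DMSO vehicle in untreated controls. DNA was extracted and run on 1.8% agarose gel to look for laddering.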

DU-145 [1] = assay: Cytotoxicity against human DU145 cells at 10 uM after 48 hrs; type: functional; settings: DU-145, 48 h
Summary of the method: (§1)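 SRB growth assay. DMSO stock (1 × 10^-2 M) diluted in RPMI-1640 (2 mM glutamine, pH 7.4, 10% FCS, antibiotics). Trypsinized subconfluent cells with >97% viability (trypan blue) seeded at 10^5 cells/ml and grown 24 h, then exposed to compound 48 h at 37 °C, 5% CO2. Fixed with TCA at 4 °C for 1 h, stained with 0.4% SRB, solubilized in 0.01 M Tris pH 10.4, OD read at 540 nm. Run in triplicate; mean of three experiments.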

[2] = Cytotoxicity against human 502713 cells at 1 uM after 48 hrs; type: functional; settings: Homo sapiens, 502713, 48 h; summary of the method: as §1
SW-620 [3] = assay: Cytotoxicity against human SW620 cells at 1 uM after 48 hrs; type: functional; settings: SW-620, 48 h; summary of the method: as §1
[4] = Cytotoxicity against human 502713 cells at 10 uM after 48 hrs; type: functional; settings: Homo sapiens, 502713, 48 h; summary of the method: as §1
DU-145 [5] = assay: Cytotoxicity against human DU145 cells at 1 uM after 48 hrs; type: functional; settings: DU-145, 48 h; summary of the method: as §1
MCF7 [6] = assay: Cytotoxicity against human MCF7 cells at 1 uM after 48 hrs; type: functional; settings: MCF7, 48 h; summary of the method: as §1
MCF7 [7] = assay: Cytotoxicity against human MCF7 cells at 10 uM after 48 hrs; type: functional; settings: MCF7, 48 h; summary of the method: as §1
SW-620 [8] = assay: Cytotoxicity against human SW620 cells at 10 uM after 48 hrs; type: functional; settings: SW-620, 48 h; summary of the method: as §1
COLO 205 = assay: Cytotoxicity against human Colo205 cells at 1 uM after 48 hrs; type: functional; settings: COLO 205, 48 h; summary of the method: as §1
HT-29 [9] = assay: Cytotoxicity against human HT29 cells at 10 uM after 48 hrs; type: functional; settings: HT-29, 48 h; summary of the method: as §1
HT-29 [10] = assay: Cytotoxicity against human HT29 cells at 50 uM after 48 hrs; type: functional; settings: HT-29, 48 h
Summary of the method: (§2)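 Stock 1 × 10^-2 M in DMSO, diluted in RPMI-1640 (2 mM glutamine, pH 7.4, 10% FCS, penicillin/streptomycin). Cells grown at 37 C, 5% CO2; subconfluent cells trypsinised, >97% viable by trypan blue. Seeded at 10^5 cells/ml, grown 24 h, then exposed 48 h. TCA fixation at 4 C for 1 h, sulforhodamine B staining, Tris pH 10.4 solubilisation, OD 540 nm. Triplicate; mean of three experiments.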

SW-620 [11] = assay: Cytotoxicity against human SW620 cells at 50 uM after 48 hrs; type: functional; settings: SW-620, 48 h; summary of the method: as §2
MCF7 [12] = assay: Cytotoxicity against human MCF7 cells at 50 uM after 48 hrs; type: functional; settings: MCF7, 48 h; summary of the method: as §2
DU-145 [13] = assay: Cytotoxicity against human DU145 cells at 50 uM after 48 hrs; type: functional; settings: DU-145, 48 h; summary of the method: as §2
[14] = Cytotoxicity against human 502713 cells at 50 uM after 48 hrs; type: functional; settings: Homo sapiens, 502713, 48 h; summary of the method: as §2

| SMILES | Activity (HL-60) | inhibition at 10 µM (DU-145 [1]) | inhibition at 1 µM [2] | inhibition at 1 µM (SW-620 [3]) | inhibition at 10 µM [4] | inhibition at 1 µM (DU-145 [5]) | inhibition at 1 µM (MCF7 [6]) | inhibition at 10 µM (MCF7 [7]) | inhibition at 10 µM (SW-620 [8]) | inhibition at 1 µM (COLO 205) | inhibition at 10 µM (HT-29 [9]) | inhibition at 50 µM (HT-29 [10]) | inhibition at 50 µM (SW-620 [11]) | inhibition at 50 µM (MCF7 [12]) | inhibition at 50 µM (DU-145 [13]) | inhibition at 50 µM [14] |
| --- | --- | --- | --- | --- | --- | --- | --- | --- | --- | --- | --- | --- | --- | --- | --- | --- |
| CC(=O)O[C@@H]1CC[C@]2(C)[C@H]3CC=C4[C@@H]5[C@@H](C)[C@H](C)CC[C@]5(C)CC[C@@]4(C)[C@]3(C)CC[C@H]2[C@@]1(C)N | Active | 92% | 6% | 18% | 96% | 0% | 0% | 10% | 80% | 34% | 44% |  |  |  |  |  |
| CC[C@@]1(O)C(=O)OCc2c1cc1n(c2=O)Cc2cc3ccccc3nc2-1 | Active |  |  |  |  |  |  |  |  |  |  |  |  |  |  |  |
| C[C@H]1[C@H](C)CC[C@]2(C)CC[C@]3(C)C(=CC(=O)[C@@H]4[C@@]5(C)CC[C@@H](O)[C@](C)(N)[C@@H]5CC[C@]43C)[C@H]12 | Active | 94% | 48% | 75% | 86% | 16% | 0% | 44% | 87% | 48% | 71% |  |  |  |  |  |
| COc1cccc2c1C(=O)c1c(O)c3c(c(O)c1C2=O)C[C@@](O)(C(=O)CO)C[C@@H]3O[C@H]1C[C@H](N)[C@H](O)[C@H](C)O1 [DOXORUBICIN] |  |  | 5% | 36% |  | 56% | 74% |  |  | 62% |  |  |  |  |  |  |
| O=c1[nH]cc(F)c(=O)[nH]1 [FLUOROURACIL] |  |  |  |  |  |  |  |  |  |  |  | 36% | 41% | 20% | 31% | 25% |
| CC(=O)O[C@@H]1CC[C@]2(C)[C@H]3C(=O)C=C4[C@@H]5[C@@H](C)[C@H](C)CC[C@]5(C)CC[C@@]4(C)[C@]3(C)CC[C@H]2[C@@]1(C)N | Active | 16% |  |  | 55% |  |  | 1% | 72% |  | 21% |  |  |  |  |  |
| C[C@H]1[C@H](C)CC[C@]2(C)CC[C@]3(C)C(=CC[C@@H]4[C@@]5(C)CC[C@@H](O)[C@](C)(N)[C@@H]5CC[C@]43C)[C@H]12 | Active | 82% | 35% | 45% | 99% | 3% | 0% | 42% | 73% | 30% | 79% |  |  |  |  |  |
| CCCC(=O)N[C@]1(C)[C@@H]2CC[C@]3(C)[C@H](C(=O)C=C4[C@@H]5[C@@H](C)[C@H](C)CC[C@]5(C)CC[C@]43C)[C@@]2(C)CC[C@H]1OC(=O)CCC |  | 0% |  |  | 12% |  |  | 0% | 0% |  | 0% |  |  |  |  |  |
| CCC(=O)N[C@]1(C)[C@@H]2CC[C@]3(C)[C@H](CC=C4[C@@H]5[C@@H](C)[C@H](C)CC[C@]5(C)CC[C@]43C)[C@@]2(C)CC[C@H]1OC(=O)CC |  | 8% |  |  | 9% |  |  | 35% | 0% |  | 0% |  |  |  |  |  |
| CC(=O)N[C@]1(C)[C@@H]2CC[C@]3(C)[C@H](C(=O)C=C4[C@@H]5[C@@H](C)[C@H](C)CC[C@]5(C)CC[C@]43C)[C@@]2(C)CC[C@H]1OC(C)=O |  | 9% |  |  | 20% |  |  | 62% | 0% |  | 0% |  |  |  |  |  |
